Reference: ChEMBL document CHEMBL1955726, “Novel Rho kinase inhibitors with anti-inflammatory and vasodilatory activities” (J Pharmacol Exp Ther, 2007)
Calls of active or inactive are those of the source. The calls are words filed in the database; no cut-off is given here.

How the values were obtained:
[1] = biological target: Ribosomal protein S6 kinase alpha-5 (Homo sapiens, UniProt O75582); assay: Inhibition of MSK1
Rattus norvegicus [2] = assay: Cardiovascular activity in spontaneously hypertensive rat assessed as increase in heart rate at 0.3 to 3 mg/kg, po; assay type: ADME, organism-based; set-up: dose 0.3-3 mg/kg, route oral; conditions: in vivo
Summary of the method: (§1)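 Compound given by oral gavage: 0.3, 1 and 3 mg/kg to spontaneously hypertensive rats, and 1 mg/kg to DOCA salt-treated hypertensive rats. A vehicle group was run alongside. Heart rate and blood pressure were recorded from immediately after dosing as 10-s averages every 5 min. There were 4-6 animals per dose (5 per group in the legend), and the change was taken from each group's baseline.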

[3] = biological target: RAC-gamma serine/threonine-protein kinase (Homo sapiens, UniProt Q9Y243); assay: Inhibition of AKT3
[4] = biological target: Ribosomal protein S6 kinase alpha-1 (Homo sapiens, UniProt Q15418); assay: Inhibition of RSK1
[5] = biological target: T1, Inhibitor of nuclear factor kappa-B kinase subunit beta (Homo sapiens, UniProt O14920); assay: Inhibition of IKK2
T1 sequence (O14920 whole entry): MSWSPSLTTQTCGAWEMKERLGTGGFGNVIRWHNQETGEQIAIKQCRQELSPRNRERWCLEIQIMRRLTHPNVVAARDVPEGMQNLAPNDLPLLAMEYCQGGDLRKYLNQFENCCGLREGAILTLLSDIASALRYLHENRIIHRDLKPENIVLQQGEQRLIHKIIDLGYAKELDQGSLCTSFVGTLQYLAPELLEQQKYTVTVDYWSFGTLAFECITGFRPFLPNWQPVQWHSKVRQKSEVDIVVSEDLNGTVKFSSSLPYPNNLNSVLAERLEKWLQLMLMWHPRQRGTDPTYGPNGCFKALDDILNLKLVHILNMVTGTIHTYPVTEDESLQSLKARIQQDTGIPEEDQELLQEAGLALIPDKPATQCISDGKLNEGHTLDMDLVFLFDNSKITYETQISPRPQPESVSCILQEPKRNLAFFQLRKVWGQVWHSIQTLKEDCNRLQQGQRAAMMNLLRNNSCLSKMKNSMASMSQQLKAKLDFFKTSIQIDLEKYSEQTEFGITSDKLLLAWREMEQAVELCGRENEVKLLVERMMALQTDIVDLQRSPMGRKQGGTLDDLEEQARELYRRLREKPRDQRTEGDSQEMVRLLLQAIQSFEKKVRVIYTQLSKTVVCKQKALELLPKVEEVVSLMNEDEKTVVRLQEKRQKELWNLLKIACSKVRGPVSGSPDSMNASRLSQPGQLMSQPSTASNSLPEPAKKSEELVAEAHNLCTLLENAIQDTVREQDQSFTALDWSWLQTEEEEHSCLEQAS

[6] = biological target: Serine/threonine-protein kinase PLK1 (Homo sapiens, UniProt P53350); assay: Inhibition of PLK
[7] = biological target: Mitogen-activated protein kinase 10 (Homo sapiens, UniProt P53779); assay: Inhibition of JNK3
[8] = biological target: RAC-alpha serine/threonine-protein kinase (Homo sapiens, UniProt P31749); assay: Inhibition of AKT1
[9] = biological target: Glycogen synthase kinase-3 alpha (Homo sapiens, UniProt P49840); assay: Inhibition of GSK3alpha
[10] = biological target: Cyclin-dependent kinase 2 (Homo sapiens, UniProt P24941); assay: Inhibition of CDK2
Aorta = assay: Vasodilatory activity in Sprague-Dawley rat aorta assessed as reversal of KCl/phenylephrine-induced muscle contraction; assay type: functional, tissue-based
[11] = biological target: Rho-associated protein kinase 2 (Homo sapiens, UniProt O75116); assay: Inhibition of human ROCK2
[12] = biological target: Rho-associated protein kinase 1 (Homo sapiens, UniProt Q13464); assay: Inhibition of human recombinant N-terminal his-tagged ROCK1 (3-543) expressed in baculovirus infected Sf9 cells using Biotin-Ahx-AKRRLSSLRA-CONH2 substrate and [gamma-33P]ATP after 90 mins by scintillation proximity assay
[13] = test system: primary macrophages (Homo sapiens); assay: Antiinflammatory activity in human primary monocyte-derived macrophages assessed as inhibition of LPS-induced IL-6 mRNA expression at 10 uM treated 30 mins before LPS stimulation measured after 18 hrs by Northern blotting
Rattus norvegicus [14] = assay: Cardiovascular activity in DOCA salt treated rat assessed as increase in heart rate at 1 mg/kg, po; assay type: ADME, organism-based; set-up: dose 1 mg/kg, route oral; conditions: in vivo; summary of the method: as §1
Rattus norvegicus [15] = assay: Antihypertensive activity in spontaneously hypertensive rat assessed as reduction of blood pressure at 1 mg/kg, po after 2 hrs; assay type: functional
[16] = biological target: RAC-beta serine/threonine-protein kinase (Homo sapiens, UniProt P31751); assay: Inhibition of AKT2
Rattus norvegicus [17] = assay: Antihypertensive activity in rat assessed as reduction of DOCA salt-induced blood pressure at 1 mg/kg, po after 2 hrs; assay type: functional
Rattus norvegicus [18] = assay: Antihypertensive activity in normotensive Sprague-Dawley rat assessed as reduction of blood pressure at 1 mg/kg, po after 2 hrs; assay type: functional

Rho-associated protein kinase 2, sequence (O75116 whole entry): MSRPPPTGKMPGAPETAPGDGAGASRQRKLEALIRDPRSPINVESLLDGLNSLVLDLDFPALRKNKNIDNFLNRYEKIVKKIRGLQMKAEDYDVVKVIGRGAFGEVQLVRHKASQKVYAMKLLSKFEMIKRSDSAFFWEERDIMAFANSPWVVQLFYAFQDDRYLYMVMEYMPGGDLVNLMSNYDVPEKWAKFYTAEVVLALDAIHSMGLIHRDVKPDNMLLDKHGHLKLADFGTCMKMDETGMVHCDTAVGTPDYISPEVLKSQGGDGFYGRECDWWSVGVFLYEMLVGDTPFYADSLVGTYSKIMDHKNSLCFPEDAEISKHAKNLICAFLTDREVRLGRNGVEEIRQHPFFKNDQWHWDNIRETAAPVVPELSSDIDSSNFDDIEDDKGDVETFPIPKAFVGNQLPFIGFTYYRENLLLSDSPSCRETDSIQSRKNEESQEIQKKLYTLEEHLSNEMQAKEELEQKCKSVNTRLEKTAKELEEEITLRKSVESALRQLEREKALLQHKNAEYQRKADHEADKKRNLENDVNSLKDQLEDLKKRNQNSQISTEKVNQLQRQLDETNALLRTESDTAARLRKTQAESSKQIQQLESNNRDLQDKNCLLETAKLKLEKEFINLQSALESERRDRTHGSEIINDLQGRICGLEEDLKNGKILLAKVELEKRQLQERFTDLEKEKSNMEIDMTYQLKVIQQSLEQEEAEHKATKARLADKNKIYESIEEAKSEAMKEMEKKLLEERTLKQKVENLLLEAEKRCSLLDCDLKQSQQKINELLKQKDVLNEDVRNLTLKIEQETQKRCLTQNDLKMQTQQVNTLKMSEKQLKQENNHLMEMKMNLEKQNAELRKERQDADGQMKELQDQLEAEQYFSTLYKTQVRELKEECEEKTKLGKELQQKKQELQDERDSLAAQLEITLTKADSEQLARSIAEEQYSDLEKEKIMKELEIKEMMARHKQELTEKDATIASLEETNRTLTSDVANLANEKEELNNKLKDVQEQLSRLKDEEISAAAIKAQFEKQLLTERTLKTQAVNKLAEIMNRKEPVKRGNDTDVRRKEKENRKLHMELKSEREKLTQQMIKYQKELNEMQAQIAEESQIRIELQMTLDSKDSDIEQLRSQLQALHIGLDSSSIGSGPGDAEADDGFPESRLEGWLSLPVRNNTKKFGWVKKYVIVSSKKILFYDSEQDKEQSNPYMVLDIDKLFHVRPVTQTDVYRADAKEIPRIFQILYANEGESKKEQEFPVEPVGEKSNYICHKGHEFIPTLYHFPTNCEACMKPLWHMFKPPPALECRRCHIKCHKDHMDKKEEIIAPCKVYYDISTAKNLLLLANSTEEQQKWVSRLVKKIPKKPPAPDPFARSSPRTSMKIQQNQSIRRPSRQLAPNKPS
Rho-associated protein kinase 1, sequence (Q13464 whole entry): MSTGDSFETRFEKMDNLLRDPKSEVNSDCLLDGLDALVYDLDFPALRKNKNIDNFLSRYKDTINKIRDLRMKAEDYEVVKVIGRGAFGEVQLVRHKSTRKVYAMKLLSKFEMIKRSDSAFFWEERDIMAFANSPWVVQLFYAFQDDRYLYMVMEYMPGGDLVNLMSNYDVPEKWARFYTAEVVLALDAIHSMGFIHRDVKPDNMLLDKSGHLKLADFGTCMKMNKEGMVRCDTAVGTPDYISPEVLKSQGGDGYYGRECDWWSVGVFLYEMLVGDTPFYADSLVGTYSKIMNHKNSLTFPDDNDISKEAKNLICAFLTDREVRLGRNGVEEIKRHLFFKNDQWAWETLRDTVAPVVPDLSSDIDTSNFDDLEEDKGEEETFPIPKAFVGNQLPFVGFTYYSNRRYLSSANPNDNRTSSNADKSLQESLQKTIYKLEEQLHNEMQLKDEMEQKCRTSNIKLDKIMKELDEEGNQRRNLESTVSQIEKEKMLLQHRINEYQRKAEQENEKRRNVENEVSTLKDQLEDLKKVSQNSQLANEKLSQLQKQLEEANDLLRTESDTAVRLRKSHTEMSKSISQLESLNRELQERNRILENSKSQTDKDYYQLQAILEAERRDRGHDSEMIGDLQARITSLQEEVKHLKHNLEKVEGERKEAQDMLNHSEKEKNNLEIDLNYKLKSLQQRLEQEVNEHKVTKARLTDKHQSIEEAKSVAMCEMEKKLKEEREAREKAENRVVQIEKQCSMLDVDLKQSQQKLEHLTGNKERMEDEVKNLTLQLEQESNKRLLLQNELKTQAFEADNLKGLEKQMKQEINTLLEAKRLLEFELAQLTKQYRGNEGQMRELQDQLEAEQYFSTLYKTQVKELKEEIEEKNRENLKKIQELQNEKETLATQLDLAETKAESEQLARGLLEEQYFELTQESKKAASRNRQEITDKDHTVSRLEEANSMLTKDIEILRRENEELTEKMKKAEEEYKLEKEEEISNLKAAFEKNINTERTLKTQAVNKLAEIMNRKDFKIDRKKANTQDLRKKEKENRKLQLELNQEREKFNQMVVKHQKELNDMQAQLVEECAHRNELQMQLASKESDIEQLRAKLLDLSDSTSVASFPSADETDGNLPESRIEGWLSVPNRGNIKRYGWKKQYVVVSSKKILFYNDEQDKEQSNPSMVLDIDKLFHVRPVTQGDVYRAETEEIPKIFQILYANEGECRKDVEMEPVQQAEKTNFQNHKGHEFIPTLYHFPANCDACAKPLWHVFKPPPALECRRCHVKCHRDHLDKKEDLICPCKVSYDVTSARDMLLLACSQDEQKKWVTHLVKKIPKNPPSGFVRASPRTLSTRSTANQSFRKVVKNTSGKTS
Glycogen synthase kinase-3 alpha, sequence (P49840 whole entry): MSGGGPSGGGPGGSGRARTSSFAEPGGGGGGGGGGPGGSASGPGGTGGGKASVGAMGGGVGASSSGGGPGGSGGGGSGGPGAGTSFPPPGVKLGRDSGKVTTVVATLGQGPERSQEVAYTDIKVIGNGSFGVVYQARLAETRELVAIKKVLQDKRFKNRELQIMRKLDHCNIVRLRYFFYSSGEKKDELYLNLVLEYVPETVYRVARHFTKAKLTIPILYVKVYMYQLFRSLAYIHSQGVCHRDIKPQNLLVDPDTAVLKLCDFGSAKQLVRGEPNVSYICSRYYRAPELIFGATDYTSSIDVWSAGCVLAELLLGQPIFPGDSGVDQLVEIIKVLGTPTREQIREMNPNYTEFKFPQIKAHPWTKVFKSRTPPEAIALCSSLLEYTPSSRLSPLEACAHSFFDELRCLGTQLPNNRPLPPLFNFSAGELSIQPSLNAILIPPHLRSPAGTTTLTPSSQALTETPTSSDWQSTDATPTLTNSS
RAC-gamma serine/threonine-protein kinase, sequence (Q9Y243 whole entry): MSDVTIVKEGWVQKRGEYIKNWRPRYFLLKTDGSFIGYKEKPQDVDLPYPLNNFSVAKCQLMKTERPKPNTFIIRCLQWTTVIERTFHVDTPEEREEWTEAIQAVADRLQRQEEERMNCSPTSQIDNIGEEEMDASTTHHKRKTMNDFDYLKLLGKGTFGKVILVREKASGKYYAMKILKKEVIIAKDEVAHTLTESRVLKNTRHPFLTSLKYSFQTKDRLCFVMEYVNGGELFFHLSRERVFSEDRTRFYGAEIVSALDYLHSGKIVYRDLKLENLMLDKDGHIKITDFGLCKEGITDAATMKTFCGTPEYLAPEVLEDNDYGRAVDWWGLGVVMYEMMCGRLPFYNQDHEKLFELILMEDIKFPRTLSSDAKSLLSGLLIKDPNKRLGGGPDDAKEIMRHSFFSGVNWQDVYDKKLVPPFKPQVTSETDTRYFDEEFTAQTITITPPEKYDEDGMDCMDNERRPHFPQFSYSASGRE
RAC-alpha serine/threonine-protein kinase, sequence (P31749 whole entry): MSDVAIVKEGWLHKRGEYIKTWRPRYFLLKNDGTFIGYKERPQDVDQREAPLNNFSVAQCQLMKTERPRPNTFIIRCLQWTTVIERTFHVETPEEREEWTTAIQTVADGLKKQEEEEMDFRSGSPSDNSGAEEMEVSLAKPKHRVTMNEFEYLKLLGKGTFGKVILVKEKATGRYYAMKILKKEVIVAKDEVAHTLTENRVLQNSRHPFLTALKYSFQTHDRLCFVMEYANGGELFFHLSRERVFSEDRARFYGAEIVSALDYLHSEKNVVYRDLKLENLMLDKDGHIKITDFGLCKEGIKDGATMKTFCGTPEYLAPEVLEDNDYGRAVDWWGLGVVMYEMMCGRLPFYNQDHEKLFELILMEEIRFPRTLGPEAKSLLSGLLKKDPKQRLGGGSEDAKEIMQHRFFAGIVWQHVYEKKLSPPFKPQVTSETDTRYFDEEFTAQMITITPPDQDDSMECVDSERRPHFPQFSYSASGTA
Ribosomal protein S6 kinase alpha-1, sequence (Q15418 whole entry): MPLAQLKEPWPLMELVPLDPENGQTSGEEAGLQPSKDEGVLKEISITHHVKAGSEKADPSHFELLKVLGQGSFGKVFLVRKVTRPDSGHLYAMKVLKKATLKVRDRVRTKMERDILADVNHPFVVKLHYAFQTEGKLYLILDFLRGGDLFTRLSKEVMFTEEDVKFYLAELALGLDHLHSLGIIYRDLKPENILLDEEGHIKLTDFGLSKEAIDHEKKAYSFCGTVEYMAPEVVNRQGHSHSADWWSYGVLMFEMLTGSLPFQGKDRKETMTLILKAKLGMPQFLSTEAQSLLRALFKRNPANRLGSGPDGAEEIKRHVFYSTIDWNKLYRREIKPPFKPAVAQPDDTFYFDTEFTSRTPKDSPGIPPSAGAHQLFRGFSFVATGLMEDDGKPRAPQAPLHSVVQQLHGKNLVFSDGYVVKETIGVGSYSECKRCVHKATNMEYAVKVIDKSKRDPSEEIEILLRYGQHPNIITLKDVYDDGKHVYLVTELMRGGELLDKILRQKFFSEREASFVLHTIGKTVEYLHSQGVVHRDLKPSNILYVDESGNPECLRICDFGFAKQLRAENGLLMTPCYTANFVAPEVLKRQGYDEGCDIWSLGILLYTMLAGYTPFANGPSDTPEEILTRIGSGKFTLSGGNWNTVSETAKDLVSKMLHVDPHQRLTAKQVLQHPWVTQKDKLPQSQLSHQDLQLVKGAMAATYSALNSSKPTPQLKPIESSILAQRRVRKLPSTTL

CCn1c(-c2nonc2N)nc2cnc(Oc3cccc(NC(=O)c4ccc(OCCN5CCOCC5)cc4)c3)cc21 [GSK-269962A]
IC50 [1]: 0.049 µM | Activity (Rattus norvegicus [2]): Dose-dependent effect | IC50 [3]: 1.51 µM | IC50 [4]: 0.132 µM | IC50 [5]: > 10 µM | IC50 [6]: > 10 µM | IC50 [7]: > 10 µM | IC50 [8]: 0.955 µM | IC50 [9]: 1.26 µM | IC50 [10]: 3.5 µM

C[C@@H](N)[C@H]1CC[C@H](C(=O)Nc2ccncc2)CC1 [Y-27632]
IC50 (Aorta): 1.4 µM | Activity (Rattus norvegicus [2]): Dose-dependent effect

CCn1c(-c2nonc2N)nc2cnccc21
IC50 [11]: < 0.01 µM | IC50 [12]: < 0.01 µM | inhibition [13]: Active

CCn1c(-c2nonc2N)nc2cncc(C(=O)N3CC[C@H](N)C3)c21
Activity (Rattus norvegicus [14]): Toxic | Activity (Rattus norvegicus [2]): Dose-dependent effect | IC50 [3]: 1.29 µM | IC50 [4]: 0.035 µM | Activity (Rattus norvegicus [15]): 40 mmHg | IC50 [5]: > 10 µM | IC50 [6]: > 10 µM | IC50 [7]: > 10 µM | IC50 [16]: 1.95 µM | Activity (Rattus norvegicus [17]): 40 mmHg | IC50 [8]: 0.324 µM | Activity (Rattus norvegicus [18]): 12 mmHg | IC50 [9]: 9.1 µM | IC50 [10]: 7 µM

CCn1c(-c2nonc2N)nc2cncc(-c3ccc(CN)cc3)c21
IC50 [11]: < 0.01 µM | IC50 [12]: < 0.01 µM | inhibition [13]: Active
